Six molecules from ChEMBL document CHEMBL1153263, “3-Acrylamide-4-aryloxyindoles: synthesis, biological evaluation and metabolic stability of potent and selective EP3 receptor antagonists” (Bioorg Med Chem Lett, 2009) can be followed below.

Series [1] addresses T1, Prostaglandin E2 receptor EP3 subtype (Homo sapiens, UniProt P43115).
T1 sequence (P43115 whole entry): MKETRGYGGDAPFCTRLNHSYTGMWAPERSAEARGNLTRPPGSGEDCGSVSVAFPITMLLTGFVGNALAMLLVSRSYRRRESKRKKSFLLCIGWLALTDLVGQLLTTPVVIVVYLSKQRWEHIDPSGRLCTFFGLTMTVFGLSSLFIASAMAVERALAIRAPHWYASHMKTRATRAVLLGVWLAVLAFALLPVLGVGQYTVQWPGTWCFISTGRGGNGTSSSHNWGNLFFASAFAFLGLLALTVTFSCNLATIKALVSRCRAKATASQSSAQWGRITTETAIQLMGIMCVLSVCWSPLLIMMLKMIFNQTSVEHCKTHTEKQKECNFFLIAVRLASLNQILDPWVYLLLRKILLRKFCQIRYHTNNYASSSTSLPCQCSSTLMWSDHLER
Description: Displacement of [3H]PGE2 from human EP3 receptor at 20 uM in presence of normal buffer.

The target of series [2] is T1, Prostaglandin E2 receptor EP3 subtype. Description: Displacement of [3H]PGE2 from human EP3 receptor at 20 uM in presence of 10% human serum.
The target of series [3] is T2, Prostaglandin E2 receptor EP3 subtype (Homo sapiens) (UniProt P43115).
T2 sequence (whole entry): T1 sequence (P43115 whole entry)
In words: Ratio IC50 for human EP3 receptor in presence of human serum to IC50 for human EP3 in absence of human serum.

The target in series [4] is Prostaglandin E2 receptor EP2 subtype (Homo sapiens, UniProt P43116). In words: Displacement of radioligand from EP2 receptor.
Series [5] addresses Prostaglandin E2 receptor EP4 subtype (Homo sapiens, UniProt P35408). In words: Displacement of radioligand from EP4 receptor.
Series [6] has as its target Prostaglandin F2-alpha receptor (Homo sapiens, UniProt P43088). In words: Displacement of radioligand from FP receptor.
Series [7] can be described thus: Metabolic stability in human liver microsome assessed as compound remaining at 5 uM after 30 mins. The format is ADME. Particulars: liver microsomes, read-out: Stability. In a few lines:
(§1)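 Liver microsomes at 0.8 mg/mL protein incubated with compound at 5 µM. Percent parent remaining after 30 min measured by LC–MS/MS.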

Series [8] can be described thus: Metabolic stability in rat liver microsome assessed as compound remaining at 5 uM after 30 mins. Particulars: liver microsomes, read-out: Stability. The format is ADME. In a few lines:
as §1
A general note: Liver microsomes are vesicles of endoplasmic reticulum, rich in cytochrome P450 enzymes.

Series [9] is described as follows: Metabolic stability in mouse liver microsome assessed as compound remaining at 5 uM after 30 mins. In kind it is ADME. Particulars: liver microsomes, read-out: Stability. The essentials: as §1
The nature of series [10]: Metabolic stability in dog liver microsome assessed as compound remaining at 5 uM after 30 mins. In kind it is ADME, Canis lupus familiaris. Particulars: liver microsomes, read-out: Stability. The essentials:
as §1

A short description of series [11]: Metabolic stability in monkey liver microsome assessed as compound remaining at 5 uM after 30 mins. The format is ADME, Macaca mulatta. Particulars: rhesus monkey, liver microsomes; read-out: Stability. In a few lines:
as §1

In series [12] the target is T1, Prostaglandin E2 receptor EP3 subtype. Description: Antagonist activity at human EP3-2 receptor expressed in CHOK1 cells. In kind it is functional, cell-based, CHO-K1. In a few lines:
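Stably transfected CHO-K1 cells expressing hEP3II, plated at 10⁵ cells/well and cultured overnight at 37 °C, 5% CO2. Washed with PBS, pre-incubated 30 min at 37 °C in serum-free medium with 1 mM IBMX. Stimulated with PGE2 (5×10⁻⁹ M) plus forskolin (5×10⁻⁶ M) ± compound (10⁻⁴–10⁻¹³ M) for 10 min at 37 °C. cAMP measured by EIA; EC50 from sigmoid non-linear regression.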

Series [13] addresses T3, Prostaglandin E2 receptor EP1 subtype (Homo sapiens, UniProt P34995).
T3 sequence (P34995 whole entry): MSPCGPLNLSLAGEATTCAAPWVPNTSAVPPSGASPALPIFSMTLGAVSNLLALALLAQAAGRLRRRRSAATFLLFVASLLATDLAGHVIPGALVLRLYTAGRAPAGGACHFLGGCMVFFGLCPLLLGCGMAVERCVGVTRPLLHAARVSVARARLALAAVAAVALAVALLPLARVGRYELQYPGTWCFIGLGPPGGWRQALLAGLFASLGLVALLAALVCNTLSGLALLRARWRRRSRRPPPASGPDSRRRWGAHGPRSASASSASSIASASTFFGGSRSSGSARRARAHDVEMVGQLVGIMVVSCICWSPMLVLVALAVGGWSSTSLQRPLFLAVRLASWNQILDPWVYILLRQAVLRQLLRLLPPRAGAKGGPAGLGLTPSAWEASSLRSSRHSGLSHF
In words: Displacement of radioligand from EP1 receptor.

The nature of series [14]: Antiplatelet activity against rat platelet assessed as platelet aggregation. In kind it is functional, cell-based.
Series [15] can be described thus: Antiplatelet activity against human platelet assessed as platelet aggregation. In kind it is functional, cell-based.
The subject of the next series is Mus musculus. Description: Plasma concentration in NMRI mouse at 2 mg/kg, iv. The format is ADME, organism-based. Details: dose 2 mg/kg, route intravenous. Particulars: in vivo. In a few lines: (§2)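 Mouse iv exposure screen. Plasma and brain concentrations sampled 15 min after dosing.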
The next series relates to Brain. In words: Brain concentration in NMRI mouse at 2 mg/kg, iv. The format is ADME, organism-based. Details: dose 2 mg/kg, route intravenous. Particulars: in vivo. The essentials: as §2
The target of the next series is Prostacyclin receptor (Homo sapiens, UniProt P43119). Description: Displacement of radioligand from IP receptor.

Each structure is given as a SMILES string. Where only a bound is given, the exact number is not on record here.

Prostaglandin F2-alpha receptor, sequence (P43088 whole entry): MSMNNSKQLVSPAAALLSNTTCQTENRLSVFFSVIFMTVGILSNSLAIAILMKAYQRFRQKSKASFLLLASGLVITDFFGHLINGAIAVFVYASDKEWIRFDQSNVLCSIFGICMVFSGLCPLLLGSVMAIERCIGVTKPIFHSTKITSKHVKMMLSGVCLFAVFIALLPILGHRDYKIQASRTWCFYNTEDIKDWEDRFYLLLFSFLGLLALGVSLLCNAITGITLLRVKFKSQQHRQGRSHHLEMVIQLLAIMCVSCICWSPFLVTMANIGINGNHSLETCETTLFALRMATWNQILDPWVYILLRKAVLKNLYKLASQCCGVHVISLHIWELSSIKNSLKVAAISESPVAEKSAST
Prostacyclin receptor, sequence (P43119 whole entry): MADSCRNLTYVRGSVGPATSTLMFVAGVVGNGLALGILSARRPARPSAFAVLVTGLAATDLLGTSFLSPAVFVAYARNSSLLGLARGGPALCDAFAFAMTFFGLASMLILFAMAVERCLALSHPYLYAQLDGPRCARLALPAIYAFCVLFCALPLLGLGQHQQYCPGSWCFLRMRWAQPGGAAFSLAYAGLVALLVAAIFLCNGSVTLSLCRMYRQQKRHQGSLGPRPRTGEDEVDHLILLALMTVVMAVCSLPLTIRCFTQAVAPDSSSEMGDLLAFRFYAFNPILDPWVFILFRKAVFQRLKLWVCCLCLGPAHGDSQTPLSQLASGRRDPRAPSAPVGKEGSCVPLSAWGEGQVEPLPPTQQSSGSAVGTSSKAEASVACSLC
Prostaglandin E2 receptor EP4 subtype, sequence (P35408 whole entry): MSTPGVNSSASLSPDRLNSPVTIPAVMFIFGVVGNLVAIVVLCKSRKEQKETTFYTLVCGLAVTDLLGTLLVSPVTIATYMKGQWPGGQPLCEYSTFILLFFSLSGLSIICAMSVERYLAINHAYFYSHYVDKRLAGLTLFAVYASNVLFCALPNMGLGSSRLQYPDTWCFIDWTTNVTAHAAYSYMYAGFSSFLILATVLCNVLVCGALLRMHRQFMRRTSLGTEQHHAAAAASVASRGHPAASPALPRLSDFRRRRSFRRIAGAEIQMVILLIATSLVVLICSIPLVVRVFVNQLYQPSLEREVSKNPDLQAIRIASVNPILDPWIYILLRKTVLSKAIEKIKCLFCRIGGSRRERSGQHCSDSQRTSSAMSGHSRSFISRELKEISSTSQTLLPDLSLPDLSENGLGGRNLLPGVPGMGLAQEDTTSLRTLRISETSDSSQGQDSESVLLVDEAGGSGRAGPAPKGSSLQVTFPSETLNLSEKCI
Prostaglandin E2 receptor EP2 subtype, sequence (P43116 whole entry): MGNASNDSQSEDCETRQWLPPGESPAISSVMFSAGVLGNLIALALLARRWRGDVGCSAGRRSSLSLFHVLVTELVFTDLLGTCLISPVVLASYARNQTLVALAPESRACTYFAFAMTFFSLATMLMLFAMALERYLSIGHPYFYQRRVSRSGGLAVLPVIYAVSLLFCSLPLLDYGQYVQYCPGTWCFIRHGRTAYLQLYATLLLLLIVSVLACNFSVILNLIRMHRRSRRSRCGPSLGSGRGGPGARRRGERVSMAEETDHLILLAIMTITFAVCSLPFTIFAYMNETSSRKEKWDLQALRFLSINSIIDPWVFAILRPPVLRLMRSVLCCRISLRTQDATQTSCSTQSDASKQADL

In general, IC50 refers to the point on the concentration scale where inhibition reaches its midpoint. What is called EC50 is the concentration that produces a half-maximal response. As to `Cn1cc(/C=C/C(=O)NS(=O)(=O)c2ccc(F)c(F)c2)c2c(Oc3ccc(Cl)cc3Cl)cccc21`, the IC50 in series [1] stood at 11.8 nM; in series [2], 23.7 nM; in [4], 9600 nM; in series [5] it was 14600 nM; in series [6] it was 1970 nM; in series [13] it was 3860 nM. Moreover, the Ratio IC50 in series [3] amounted to 2. Also, the remaining at 0.5 h, 5 µM in [7] was 74.7%; in [8], 30.6%; in series [9], 69%; in series [10], 104%; in [11] it was 53.8%. For the same molecule, the EC50 in series [12] was found to be 26.1 nM.
Consider `Cn1cc(/C=C/C(=O)NS(=O)(=O)c2cccc(Cl)c2)c2c(Oc3ccc4ccccc4c3)cccc21`, for which the IC50 in series [1] was 15.7 nM; in series [2], 35 nM. In addition, in series [3], the Ratio IC50 was found to be 2.2. Moreover, the remaining at 0.5 h, 5 µM in [7] came out at 79%; in series [8], 33.3%; in [10] it was 80.6%.
With `Cn1cc(/C=C/C(=O)NS(=O)(=O)c2cc(F)c(F)cc2F)c2c(Oc3ccc4ccccc4c3)cccc21`, the IC50 in series [1] was 9.2 nM; in series [2], 28 nM. Further, in series [3], the Ratio IC50 worked out at 3.1. In addition, the remaining at 0.5 h, 5 µM stood at 91.2% in series [7], 32% in series [8] and 90.4% in series [10]. The figures for the half-maximal effective concentration (EC50) in [14] and in [15] were 11.6 nM and 8.1 nM, respectively. The same molecule yielded a Cp in the series with Mus musculus of 1518 ng/mL. Besides, in the series on Brain, the Drug uptake was 29.1 ng/mL.
For `Cn1cc(/C=C/C(=O)NS(=O)(=O)c2ccc(F)c(F)c2)c2c(Oc3ccc(F)c(Cl)c3)cccc21`, the IC50 in series [1] was 26.9 nM; in series [2], 81.5 nM; in series [4] it was over 10000 nM; in series [5], over 10000 nM; at Prostacyclin receptor, 4100 nM; in [6], 1820 nM. For the same molecule, the Ratio IC50 in series [3] came out at 3. Moreover, the remaining at 0.5 h, 5 µM is 91.5% in [7] and 32% in [8].
On to `Cn1cc(/C=C/C(=O)NS(=O)(=O)c2ccc(F)c(F)c2)c2c(Oc3ccc(Cl)cc3F)cccc21`, for which the IC50 in [1] is 7.2 nM; in series [2], 124 nM; in series [4] it was over 10000 nM; in series [5] it was over 10000 nM; at Prostacyclin receptor, over 10000 nM; in series [6], 3190 nM. The same molecule displayed an IC50 in [13] of over 10000 nM. Moreover, in series [3], the Ratio IC50 came to 17.2. The remaining at 0.5 h, 5 µM in series [7] was determined as 113%; in series [8], 40%.
Consider `Cn1cc(/C=C/C(=O)NS(=O)(=O)c2ccc(F)c(F)c2)c2c(Oc3ccc4ccccc4c3)cccc21`, for which the concentration for half-maximal inhibition (IC50) in [1] is 7.4 nM; in [2] it was 15.9 nM; in series [4], 12500 nM; in series [5], 12500 nM; on Prostacyclin receptor, 1880 nM; in series [6], 3590 nM. This molecule also registered an IC50 in series [13] of 1420 nM. For the same molecule, in [3], the Ratio IC50 amounted to 2.1. Also, the remaining at 0.5 h, 5 µM came to 63.6% in series [7]; 24.6% in series [8]; 62% in [9]; 69.7% in series [10]; 59% in series [11]. The EC50 in series [14] amounted to 12.8 nM. In the series with Mus musculus, this molecule showed a Cp of 3420 ng/mL. In the series on Brain, this molecule yielded a Drug uptake of 55.7 ng/mL.
